EBNA-1 inh: EBNA-1 DNA-binding inhibitors, primary screen, biochemical, fluorescence polarization | inhibition, % at 14.8 µM | 0.34% of 300,000 active | AID 1950, 2009; in the data active = inhibition above about 28%
HCV NS3 hel inh: inhibitors of HCV NS3 helicase, primary screen, biochemical, Cy5 molecular beacon fluorescence | AID 1800, 2009 | 0.56% of 290,000 active | inhibition, % at 10.9 µM | NS3 helicase DNA unwinding;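 active = inhibition above the mean of all tested compounds plus 3 SD, set per campaign, cut at about 35% in these data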;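 note: 0% = DMSO wells and 100% = thioflavine S control wells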
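System: HCV NS3 helicase fragment; control set: DMSO and thioflavine S; technique: Cy5 fluorescence at 0 and 60 min, beacon hairpin quenching; reagent: beacon DNA duplex substrate plus ATP; replicates: singlicate; schedule: 1 h reaction at 25 °C, ATP-initiated; medium: MOPS buffer pH 6.5 with MgCl2, DTT, Tween20, BSA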
ZTA DNA inh: blocks Epstein-Barr virus ZTA, an EBNA-1 counter-screen. 0.15% of 320,000 active. inhibition, % at 11 µM. AID 2234. P03206. ZTA-DNA binding, fluorescence polarization; in the data active = inhibition above about 33%
Target sequence (P03206 whole entry, looked up): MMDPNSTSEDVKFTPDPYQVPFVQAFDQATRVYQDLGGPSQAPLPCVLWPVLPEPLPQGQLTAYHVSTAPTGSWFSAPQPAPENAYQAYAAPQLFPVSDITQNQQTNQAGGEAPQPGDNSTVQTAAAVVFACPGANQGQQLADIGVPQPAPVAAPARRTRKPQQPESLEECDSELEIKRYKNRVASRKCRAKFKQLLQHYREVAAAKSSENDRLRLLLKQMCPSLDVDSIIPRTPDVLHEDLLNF
PABP polyA inh: PABP poly(A) RNA binding inhibitors, primary screen, biochemical, fluorescence polarization, uHTS. AID 2014, 2009. 1% of 290,000 active. inhibition, % at 35 µM;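 note: calls also rest on retests at 20 µM and on dose response follow-up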
eIF4H inh: human eIF4H binding inhibitors, primary screen, translation initiation inhibitor project, biochemical, uHTS, fluorescence polarization; Eukaryotic translation initiation factor 4H (Homo sapiens), Q15056; eIF4H fluorescence polarization binding assay; inhibition, % at 35 µM; 0.94% of 290,000 active;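 note: calls also rest on retests at 20 µM and on dose response follow-up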
MLLE-PAM2 inh: inhibitors of PABP1 MLLE–PAM2 peptide binding, primary screen, biochemical, fluorescence polarization, FITC-PAM2, GST-MLLE; Polyadenylate-binding protein 1 (Homo sapiens), P11940; inhibition, % at 20 µM; 0.36% of 360,000 active; in the data active = inhibition above about 35%, passing the limit was not always enough;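 note: plate controls were DMSO wells with GST-MLLE for no effect and wells lacking GST-MLLE protein for full effect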
* hit, by the source's call; ? = inconclusive; nt = not tested or not shown; + = active, no number. Sampled rows, rich in hits. Any-hit rate of the full collection: about 2.1%. Unless noted, the rule behind the calls is not given here.

SMILES | EBNA-1 inh | HCV NS3 hel inh | ZTA DNA inh | PABP polyA inh | eIF4H inh | MLLE-PAM2 inh
COc1ccc(OC)c(C(=O)C(=O)c2cc(OC)ccc2OC)c1 | nt | nt | nt | nt | nt | 7
CC(C)c1ccc(NC(=O)C[n+]2ccn(C3=C([O-])c4ccccc4C3=O)c2)cc1 | -15 | 4 | -29 | 9 | 13 | 9
O=C(Nc1nc(-c2ccccn2)cs1)c1cc2ccccc2o1 | -5 | 3 | 8 | 3 | 21 | -20
CCOC(=O)N1CCN(c2nc3ccccc3nc2C(C#N)S(=O)(=O)c2ccc(C)cc2)CC1 (stereo not given) | 14 | -1 | 3 | 118* | 122* | 8
CCN1C=C(Cc2cccs2)C2=C(C1)C(c1cccs1)C(C#N)=C(N)O2 (stereo not given) | -4 | 20 | -19 | 67* | 93* | -21
CCCC(=Nc1ccccc1)C1=C(O)C(C(=O)OC)C(C)(C)CC1=O (stereo not given) | -3 | -5 | -4 | 17 | -8 | -3
COc1cccc(-c2c(C(=O)N/N=C(\C)c3ccco3)nnn2-c2nonc2N)c1 | -4 | 5 | -13 | 1 | -16 | -13
Cc1ccc(CN2CCSc3ccc(C(=O)NC4CCCC4)cc32)cc1 | -3 | -9 | -5 | nt | nt | 6
CC(OC(=O)c1ccc(-n2cnnn2)cc1)C(=O)Nc1ccccc1F (stereo not given) | nt | nt | -9 | nt | nt | -11
COc1cc(/C=N\Nc2ccc([N+](=O)[O-])cc2)ccc1OCC(=O)Nc1ccc(C)c(C)c1 | nt | -1 | nt | 55* | ? | 7
COc1ccc(OC)c2sc(N(CCCN(C)C)C(=O)CCS(=O)(=O)c3ccccc3)nc12 | 8 | nt | -8 | nt | nt | 43*
NC(CO)(CO)COCc1ccccc1 | -8 | 14 | -5 | 130* | 68 | 10
O=C(CN1CCCC1)Nc1ccc2c(c1)CCC2 | 5 | 12 | 9 | 10 | 12 | 11
Cc1cc(Sc2ncnc(N)c2[N+](=O)[O-])ncn1 | 0 | -3 | 15 | 0 | 3 | 46*
CCCCc1c(C)nc2ccc(C)cc2c1SCCC(=O)O | -7 | 10 | -9 | 3 | -2 | 2
Cc1ccccc1Nc1nc(Cl)c(C=O)s1 | 8 | 5 | -2 | 31* | 78* | -38
NC(=O)N1c2ccccc2C=Cc2ccccc21 | -3 | -8 | 10 | -16 | 4 | -18
O=[N+]([O-])c1ccc(CSc2nc3ccccc3[nH]2)cc1 | -6 | -7 | -9 | 72* | -5 | -74
Cc1cc2c(ncn2Cc2ccccc2)c(NS(C)(=O)=O)c1C | -10 | 2 | -1 | 10 | 4 | 0
CCOC(=O)c1c(NC(=O)c2ccccc2)sc2c1CCc1ccccc1-2 | 1 | 4 | -9 | 13 | 8 | 43*
CN(C)c1ccc(C(=O)OCC(=O)Nc2ccc(S(N)(=O)=O)cc2)cc1 | 34* | 12 | 44* | 6 | 4 | -67
CN(C)CCCNCCCCNC(=O)/C=N/O | -7 | -2 | -1 | 61* | 16 | 3
O=C(N/N=C/c1cc(Br)c(Br)o1)C(O)c1ccccc1 (stereo not given) | 7 | 26 | -12 | -11 | 63* | -22
N#C/C(=C\c1ccc(OC(=O)c2ccc(Cl)s2)cc1)c1nc2ccccc2[nH]1 | 12 | 10 | -14 | + | 51* | 16
Cc1ccc(Cl)cc1NC(=S)Nn1cnnc1 | 15 | -3 | 2 | 8 | -7 | 16
SMILES | EBNA-1 inh | HCV NS3 hel inh | ZTA DNA inh | PABP polyA inh | eIF4H inh | MLLE-PAM2 inh
COCCn1c(SCC(=O)NC(=O)NC(C)C)nc2ccccc21 | -5 | -2 | 5 | -5 | 4 | -7
S=C(Nc1ccc2nc(-c3ccccn3)c(-c3ccccn3)nc2c1)N1CCCCC1 | nt | -6 | nt | 50* | 38 | 30
C=CCN1C(=O)/C(=C2/Sc3ccccc3N2CC)SC1=S | -6 | 2 | 3 | 8 | 44 | 0
Cc1c(-c2cc(C(=O)O)no2)cnn1C | -5 | 8 | -4 | -9 | 15 | -12
CCn1cc(C(=O)NCc2ccccc2OC)c(=O)c2cc(S(=O)(=O)N(C)C)ccc21 | 2 | 2 | 3 | -3 | -8 | -3
CN(C)CC/C=C1\c2ccccc2Sc2ccc(Cl)cc21 | -2 | -81 | 2 | 0 | 1 | 8
O=C(OCC(=O)N1CCN(C(=O)c2ccco2)CC1)c1cc(-c2ccco2)nc2ccccc12 | 9 | 6 | 2 | 70* | 85* | 19
N#Cc1ccsc1NC(=O)COC(=O)CCCSc1nc2ccccc2s1 | -1 | 23 | 1 | 122* | 102* | -18
Cc1ccc(NC(=O)COCC(=O)Nc2ccc(C)cc2)cc1 | -8 | 3 | -6 | 12 | 2 | -5
CCOCCn1c(CN2CCC(Cc3ccccc3)CC2)nc2c1c(=O)n(C)c(=O)n2C | 5 | -8 | 1 | 1 | -7 | 15
COc1ccc(NC(=O)CC2Sc3ncnn3C2=O)cc1 (stereo not given) | -2 | 2 | -2 | -20 | -16 | 43*
COc1ccc(CN(CC(=O)NCc2ccccc2)C(=O)c2csnn2)cc1 | 8 | 1 | -2 | -7 | 1 | 7
COc1cc(OC)c2ccc(=O)oc2c1C(CC(=O)N1CCCC1)c1ccc2c(c1)OCO2 (stereo not given) | 6 | nt | -13 | 51* | 82* | 6
CC[n+]1ccccc1/C=C/Nc1ccccc1 | -10 | 0 | -3 | 51* | -2 | -110
Cc1ccc(/C=C/C2=Cc3c(sc(NC(=O)CSc4n[nH]c(N)n4)c3C#N)C(C)(C)C2)o1 | 49* | 45* | 7 | ? | ? | nt
Cc1ccc(N=C2NC(=O)S/C2=C\c2ccco2)cc1 | 7 | 17 | 8 | 1 | ? | -10
O=C(O)c1cccc(-n2cccc2C=C2C(=O)c3ccccc3C2=O)c1 | -8 | 16 | -5 | -4 | 61 | 10
CCCCn1c(NC(=O)c2ccccc2)c(C#N)c2nc3ccccc3nc21 | nt | 40* | nt | 11 | -12 | -81
COc1ccccc1CNC(=O)c1cnccn1 | 13 | -5 | -4 | 3.6* | 54 | -6
Cc1cccn2c(=O)c3cc(C(=O)NCc4ccco4)c(=N)n(CCOCCO)c3nc12 | -12 | 3 | -15 | nt | nt | 58*
O=C(COC(=O)CSCC(=O)N1CCCCC1)NCc1ccc(F)cc1 | -10 | 3 | -11 | 5 | -9 | 17
CCCC[n+]1c2ccccc2cc2ccccc21 | -21 | -10 | -2 | 68* | 14 | -83
